Source: ChEMBL document CHEMBL2311508, “A natural product inspired hybrid approach towards the synthesis of novel pentamidine based scaffolds as potential anti-parasitic agents” (Bioorg Med Chem Lett, 2013)
Converted amounts (≈) assume the structure as drawn. The source made the active and inactive calls. No cut-off for these calls is given here.

Columns and labels:
[1] = Selectivity index, ratio of CC50 for african green monkey Vero cells to IC50 for chloroquine-sensitive Plasmodium falciparum 3D7; assay type: functional
[2] = Cytotoxicity against african green monkey Vero cells after 72 hrs by MTT assay; assay type: cell-based; settings: chlorocebus sabaeus
Summary of the method: (§1)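 Mammalian cells exposed to compound dilutions for 72 h; MTT used for detection (modified Mosmann method). CC50 derived by nonlinear regression.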

Plasmodium falciparum [3] = test: Antimalarial activity against chloroquine-resistant Plasmodium falciparum K1 assessed as parasite growth inhibition after 72 hrs by MSF assay; assay type: functional, organism-based; settings: K1, 72 h
Summary of the method: (§2)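 P. falciparum cultures in RPMI-1640-FBS; DMSO stock 5 mg/ml, test dilutions in culture medium; duplicate wells; 1.0% parasitized cell suspension at 0.8% parasitaemia; 37 °C, 5% CO2 in air, 72 h. Lysis buffer with SYBR Green I added, 1 h at 37 °C; fluorescence read at 485/530 nm excitation/emission as RFU. Chloroquine reference. IC50 in ng/mL.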

Plasmodium falciparum [4] = test: Antimalarial activity against chloroquine-sensitive Plasmodium falciparum 3D7 assessed as parasite growth inhibition after 72 hrs by MSF assay; assay type: functional, organism-based; settings: 3D7, 72 h; summary of the method: as §2
[5] = (§3) Selectivity index, ratio of CC50 for human KB cells to IC50 for amastigote stage of Leishmania donovani infected in mouse J774A.1 cells; assay type: functional
Summary of the method: (§4)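 SI = CC50 in KB cells (72 h MTT, nonlinear regression) divided by IC50 against intracellular amastigotes (72 h luciferase assay in infected macrophages, logit regression).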

[6] = (§5) Cytotoxicity against human KB cells after 72 hrs by MTT assay; assay type: cell-based; settings: KB cells; summary of the method: as §1
Leishmania donovani [7] = test: Antileishmanial activity against amastigote stage of Leishmania donovani infected in mouse J774A.1 cells assessed as intracellular parasite growth inhibition after 72 hrs by luciferase reporter gene assay; assay type: functional, organism-based; settings: J774.A1, 72 h
Summary of the method: (§6)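 Macrophages seeded at 4 × 10³ cells/100 µL/well in RPMI-1640 with 10% fetal calf serum, 37 °C, CO₂. After 24 h, medium replaced with fresh medium containing stationary-phase promastigotes (4 × 10⁴/100 µL/well), which were phagocytosed and transformed to amastigotes. Compounds added at up to 7 concentrations starting from 40 µM, 72 h at 37 °C. Steady-Glo luciferase read as RLU versus untreated controls; IC50 by logit regression.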

Leishmania donovani [8] = test: Antileishmanial activity against amastigote stage of Leishmania donovani infected in mouse J774A.1 cells assessed as intracellular parasite growth inhibition at 40 uM after 72 hrs by luciferase reporter gene assay; assay type: functional, organism-based; summary of the method: as §6
KB [9] = test: as §5; assay type: cell-based; settings: kb, 72 h; summary of the method: as §1
KB [10] = test: as §3; assay type: functional; summary of the method: as §4

Molecule	Ratio CC50/IC50 [1]	CC50 at 72 h [2] [µg/mL]	IC50 (Plasmodium falciparum [3]) [µg/mL]	IC50 (Plasmodium falciparum [4]) [µg/mL]	Ratio CC50/IC50 [5]	CC50 at 72 h [6] [nM]	IC50 (Leishmania donovani [7]) [nM]	growth inhibition (GI) (Leishmania donovani [8])	CC50 (KB [9]) [µg/mL]	Ratio CC50/IC50 (KB [10])
CCN1CCN(c2cc(C)nc(Nc3ccc(OCCCCCOc4ccc(Nc5nc(C)cc(N6CCN(CC)CC6)n5)cc4)cc3)n2)CC1	157.9	7.13 (≈ 10.3 µM)	0.0221 (≈ 0.0318 µM)	0.0451 (≈ 0.065 µM)	12.17	3650	300			
CCCCCCCCCCCCCCCCOP(=O)([O-])OCC[N+](C)(C)C [MILTEFOSINE]					0.25					
O=C(/C=C/c1ccc(OCCCCCOc2ccc(/C=C/C(=O)c3ccccc3)cc2)cc1)c1ccccc1					>242.42	> 400000	1650			
Nc1nc(-c2ccccc2)cc(-c2ccc(OCCCCCOc3ccc(-c4cc(-c5ccccc5)nc(N)n4)cc3)cc2)n1					>242.42	> 400000	960			
Cc1cc(NCc2ccc(F)cc2)nc(Nc2ccc(OCCCCCOc3ccc(Nc4nc(C)cc(NCc5ccc(F)cc5)n4)cc3)cc2)n1	1051.51	41.4 (≈ 57.8 µM)	0.358 (≈ 0.5 µM)	0.0394 (≈ 0.055 µM)	6.16	8680	1410			
COc1ccc(CNc2cc(C)nc(Nc3ccc(OCCCCCOc4ccc(Nc5nc(C)cc(NCc6ccc(OC)cc6)n5)cc4)cc3)n2)cc1	288.28	3.37 (≈ 4.55 µM)	0.0236 (≈ 0.0319 µM)	0.0117 (≈ 0.0158 µM)	3.7	2110	570			
COc1ccc(C(=O)/C=C/c2ccc(OCCCCCOc3ccc(C=O)cc3)cc2)cc1OC					0.49	13900	28400			
Cc1cc(N2CCOCC2)nc(Nc2ccc(OCCCCCOc3ccc(Nc4nc(C)cc(N5CCOCC5)n4)cc3)cc2)n1	7.82	2.06 (≈ 3.21 µM)		0.264 (≈ 0.412 µM)	4.67	5510	1180			
COc1ccc(C(=O)/C=C/c2ccc(OCCCCCOc3ccc(/C=C/C(=O)c4ccc(OC)c(OC)c4)cc3)cc2)cc1OC								inactive		
N=C(N)c1ccc(OCCCCCOc2ccc(C(=N)N)cc2)cc1 [PENTAMIDINE]					2.58	52700	20400			
Cc1cc(NC2CC2)nc(Nc2ccc(OCCCCCOc3ccc(Nc4nc(C)cc(NC5CC5)n4)cc3)cc2)n1	89.6	0.56 (≈ 0.964 µM)	0.0113 (≈ 0.0194 µM)	0.00625 (≈ 0.0108 µM)	6.38	2680	420			
Cc1cc(NC2CCCC2)nc(Nc2ccc(OCCCCCOc3ccc(Nc4nc(C)cc(NC5CCCC5)n4)cc3)cc2)n1	57.71	18.1 (≈ 28.4 µM)		0.313 (≈ 0.492 µM)	1.11	1690	1530			
SODIUM ANTIMONY GLUCONATE [listing 1 of 2 here]									398	
Cc1cc(NCc2ccccc2)nc(Nc2ccc(OCCCCCOc3ccc(Nc4nc(C)cc(NCc5ccccc5)n4)cc3)cc2)n1	429.15	22.1 (≈ 32.4 µM)	0.383 (≈ 0.562 µM)	0.0514 (≈ 0.0756 µM)	15.6	26000	1670			
Cc1cc(N2CCN(C)CC2)nc(Nc2ccc(OCCCCCOc3ccc(Nc4nc(C)cc(N5CCN(C)CC5)n4)cc3)cc2)n1	43.97	10.8 (≈ 16.2 µM)		0.245 (≈ 0.367 µM)	3.62	2930	810			
CCN(CC)CCCC(C)Nc1ccnc2cc(Cl)ccc12 (stereo not drawn) [CHLOROQUINE]		75 (≈ 234 µM)								
SODIUM ANTIMONY GLUCONATE [listing 2 of 2 here]										5.53
Cc1cc(N2CCN(c3ccccc3)CC2)nc(Nc2ccc(OCCCCCOc3ccc(Nc4nc(C)cc(N5CCN(c6ccccc6)CC5)n4)cc3)cc2)n1	1688	100 (≈ 126 µM)	0.0531 (≈ 0.0671 µM)	0.0592 (≈ 0.0749 µM)	>232	> 400000	1720			
O=Cc1ccc(OCCCCCOc2ccc(/C=C/C(=O)c3ccc(Br)cc3)cc2)cc1								inactive		
